Legend:
Format in all cases: in vivo, human
[1] = system: healthy male subjects; assay: Treatment emergent adverse events, single dose study; settings: for Diarrhea, incidence / Vomiting, incidence: healthy elderly subjects
[2] = system: healthy male subjects; assay: Visual verbal learning test
[3] = system: healthy male subjects; assay: Face encoding and recognition task, single dose
Procedure, shortened: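 Single intranasal dose in a double-dummy design (11 mg young males; 22 or 33 mg elderly males; 6 per dose) or nasal placebo. The face encoding and recognition task was done before dosing and 1 h 45 min after the nasal dose, in a quiet room, one subject per session. Each active group was compared with age-matched placebo by mixed-model ANOVA.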

[4] = system: healthy male subjects; assay: Eye movements
[5] = system: healthy male subjects; assay: Nasal examination; settings: Gln-1062 44-mg group
Procedure, shortened: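 Nasal examination at screening, during the study period after one intranasal dose (44 mg; healthy elderly males, 6 active per cohort, double-dummy with oral capsules), and at follow-up about 1 week after dosing.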

[6] = Gln-1062 33 mg, healthy elderly males, number of subjects, percentage in parentheses
[7] = Gln-1062 44 mg, healthy elderly males, number of subjects, percentage in parentheses
[8] = Gln-1062 5.5 mg vs Placebo, healthy young males
[9] = Gln-1062 11 mg vs Placebo, healthy young males
[10] = Gln-1062 22 mg vs Placebo, healthy elderly males
[11] = Gln-1062 33 mg vs Placebo, healthy elderly males
[12] = Gln-1062 44 mg vs Placebo, healthy elderly males

With `COc1ccc2c3c1O[C@H]1C[C@@H](OC(=O)c4ccccc4)C=C[C@@]31CCN(C)C2` [Gln-1062] the Nausea [1, 6] was 3 (50), the Rhinorrhea [1, 6] was 1 (16.7) and the Sneezing [1, 6] was 1 (16.7). For the same compound, the Vomiting [1, 6] was 2 (33.3), the “Diarrhea, incidence” value ([1]; Gln-1062 33 mg) was 16.7% and the “Vomiting, incidence” value ([1]; Gln-1062 33 mg) was 33.3%. The “Cold sweat or hyperhidrosis, incidence” value ([1]; Gln-1062 44 mg) was 50%, the “Any event (treatment emerging adverse events)” value [1, 7] was 5 (83.3) and the “Cold sweat or hyperhidrosis” value [1, 7] was 3 (50). The Diarrhea [1, 7] was 1 (16.7), the Nasal discomfort [1, 7] was 3 (50) and the Nausea [1, 7] was 3 (50). For the same compound, the Rhinorrhea [1, 7] was 3 (50), the Sneezing [1, 7] was 3 (50) and the Vomiting [1, 7] was 2 (33.3). For the same compound, the “Diarrhea, incidence” value ([1]; Gln-1062 44 mg) was 16.7%, the “Vomiting, incidence” value ([1]; Gln-1062 44 mg) was 33.3% and the “Nausea, incidence” value ([1]; Gln-1062 at the highest dose levels (n = 3)) was 50%. For the same compound, the “single dose levels safe and well tolerated” value ([1]; intranasal single dose) was “up to 33 mg”, the “VVLT: delayed word recall (correct)” value [2, 8] was 3.42 (−2.62 to 9.45) P = .2431 and the “VVLT: immediate word recall trial 1 (Word recall correct 1)” value (shortened to “VVLT … (Word recall correct 1)”) [2, 8] was 3.42 (−0.73 to 7.56) P = .0984. The “VVLT: immediate word recall trial 2 (Word recall correct 2)” value (from here on “VVLT … (Word recall correct 2)”) [2, 8] was 3.17 (−1.93 to 8.26) P = .2025, the “VVLT: immediate word recall trial 3 (Word recall correct 3)” value (“VVLT … (Word recall correct 3)” for short) [2, 8] was 5.00 (−0.58 to 10.58) P = .0749 and the “VVLT: word recognition (Delayed word recognition correct)” value (“VVLT: word recognition” for short) [2, 8] was −0.15 (−8.05 to 7.75) P = .9674. The “VVLT: delayed word recall (correct)” value [2, 9] was 3.25 (−2.79 to 9.29) P = .2657, the “VVLT … (Word recall correct 1)” value [2, 9] was 3.92 (−0.23 to 8.06) P = .0621 and the “VVLT … (Word recall correct 2)” value [2, 9] was 1.83 (−3.26 to 6.93) P = .4510. The “VVLT … (Word recall correct 3)” value [2, 9] was 3.00 (−2.58 to 8.58) P = .2662, the “VVLT: word recognition” value [2, 9] was 1.45 (−6.45 to 9.35) P = .6939 and the “VVLT: delayed word recall (correct)” value [2, 10] was −0.33 (−3.58 to 2.91) P = .8354. The “VVLT … (Word recall correct 1)” value [2, 10] was 2.67 (0.17 to 5.16) P = .0367, the “VVLT … (Word recall correct 2)” value [2, 10] was 3.50 (0.33 to 6.67) P = .0315 and the “VVLT … (Word recall correct 3)” value [2, 10] was 0.67 (−3.23 to 4.56) P = .7302. For the same compound, the “VVLT: word recognition” value [2, 10] was 0.87 (−4.09 to 5.82) P = .7231, the “VVLT: delayed word recall (correct)” value [2, 11] was −0.00 (−3.63 to 3.63) P = 1.0000 and the “VVLT … (Word recall correct 1)” value [2, 11] was 1.97 (−0.65 to 4.58) P = .1355. For the same compound, the “VVLT … (Word recall correct 2)” value [2, 11] was 1.77 (−1.56 to 5.09) P = .2880, the “VVLT … (Word recall correct 3)” value [2, 11] was 0.60 (−3.49 to 4.69) P = .7672 and the “VVLT: word recognition” value [2, 11] was −0.67 (−6.45 to 5.12) P = .8153. For the same compound, the “VVLT: delayed word recall (correct)” value [2, 12] was −1.00 (−4.63 to 2.63) P = .5780, the “VVLT … (Word recall correct 1)” value [2, 12] was 2.57 (−0.05 to 5.18) P = .0541 and the “VVLT … (Word recall correct 2)” value [2, 12] was 1.77 (−1.56 to 5.09) P = .2880. For the same compound, the “VVLT … (Word recall correct 3)” value [2, 12] was 1.00 (−3.09 to 5.09) P = .6222, the “VVLT: word recognition” value [2, 12] was 2.17 (−3.11 to 7.45) P = .4083 and the “Face: number correct” value [3, 8] was −0.77 (−4.17 to 2.64) P = .6332. The “Face: number correct” value [3, 9] was 4.54 (1.22 to 7.87) P = .0116, the “Face: number correct” value [3, 10] was −2.58 (−7.22 to 2.06) P = .2642 and the “Face: number correct” value [3, 11] was −0.54 (.5.15 to 4.08) P = .8135. The “Face: number correct” value [3, 12] was −1.63 (−6.30 to 3.05) P = .4822, the “Saccadic Inaccuracy” value [4, 8] was −1.56 (−2.77 to −0.35) P = .0157% and the “Saccadic Peak Velocity” value [4, 8] was 9.90 (−17.50 to 37.30) P = .4465 deg/sec. For the same compound, the “Saccadic Inaccuracy” value [4, 9] was −1.78 (−3.03 to −0.54) P = .0088%, the “Saccadic Peak Velocity” value [4, 9] was 8.32 (−18.32 to 34.95) P = .5097 deg/sec and the “Saccadic Inaccuracy” value [4, 10] was 0.24 (−1.01 to 1.48) P = .7005%. For the same compound, the “Saccadic Peak Velocity” value [4, 10] was 26.92 (4.11 to 49.73) P = .0223 deg/sec, the “Saccadic Inaccuracy” value [4, 11] was 0.08 (−1.14 to 1.30) P = .8970% and the “Saccadic Peak Velocity” value [4, 11] was 0.92 (−21.84 to 23.68) P = .9349 deg/sec. For the same compound, the “Saccadic Inaccuracy” value [4, 12] was −0.22 (−1.57 to 1.12) P = .7363%, the “Saccadic Peak Velocity” value [4, 12] was 19.19 (−5.54 to 43.92) P = .1242 deg/sec and the “subjects with dry white plaques in the nostrils” value [5] was “three”.
